In ChEMBL document CHEMBL5696442, “Discovery of type II inhibitors of TGFβ-activated kinase 1 (TAK1) and mitogen-activated protein kinase kinase kinase kinase 2 (MAP4K2)” (J Med Chem, 2015):
Activity calls are given as the source filed them. No cut-off for these calls is given here.

How the values were obtained:
[1] = target: Calcium/calmodulin-dependent protein kinase type II subunit delta (Homo sapiens) (UniProt Q13557); test: Inhibition of CaMK2d Lys1 labeling site harbouring IPTGQEYAAKIINTK in human Huh-7 cells at 1 uM by KiNativ Profiling analysis relative to control; type: cell-based
[2] = target: Serine/threonine-protein kinase PLK1 (Homo sapiens) (UniProt P53350); test: Inhibition of PLK1 Lys2 labeling site harbouring DLKLGNLFLNEDLEVK in human Huh-7 cell lysate at 1 uM by KiNativ Profiling analysis relative to control; type: subcellular
[3] = target: Mitogen-activated protein kinase kinase kinase 11 (Homo sapiens) (UniProt Q16584); test: Inhibition of MLK3 Lys2 labeling site in human Huh-7 cell lysate at 1 uM by KiNativ Profiling analysis relative to control; type: subcellular
[4] = tested on: Tyrosine-protein kinase ABL1 (Homo sapiens), P00519 [M351T]; test: Inhibition of phosphorylated ABL1 M351T mutant (unknown origin) at 1 uM by Ambit Kinomescan binding assay relative to control; values are per cent of control
[5] = target: Protein kinase C theta type (Homo sapiens) (UniProt Q04759); test: Inhibition of PRKCQ (unknown origin) at 1 uM by Ambit Kinomescan binding assay relative to control
Method in brief: (§1)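 In vitro ATP-site competition binding assay against a panel of over 420 kinases (KinomeScan), with compound tested at 10 or 1 μM.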

[6] = target: Ribosomal protein S6 kinase alpha-2 (Homo sapiens) (UniProt Q15349); test: Inhibition of N-terminal RSK3 kinase domain 1 (unknown origin) at 1 uM by Ambit Kinomescan binding assay relative to control; method in brief: as §1
[7] = target: Receptor-interacting serine/threonine-protein kinase 2 (Homo sapiens) (UniProt O43353); test: Inhibition of RIPK2 (unknown origin) at 1 uM by Ambit Kinomescan binding assay relative to control
[8] = target: Mitogen-activated protein kinase 8 (Homo sapiens, UniProt P45983); test: Inhibition of JNK1 (unknown origin) at 1 uM by Ambit Kinomescan binding assay relative to control
[9] = target: Phosphatidylinositol 4-kinase beta (Homo sapiens) (UniProt Q9UBF8); test: Inhibition of PI4KB ATP labeling site harbouring VPHTQAVVLNSKDKAPYLIYVEVLECENFDTTSVPAR in human A-375 cells at 5 uM by KiNativ Profiling analysis relative to control; type: cell-based
[10] = target: Vascular endothelial growth factor receptor 2 (Homo sapiens) (UniProt P35968); test: Inhibition of VEGFR2 (unknown origin) at 1 uM by Ambit Kinomescan binding assay relative to control
[11] = target: Ephrin type-B receptor 3 (Homo sapiens) (UniProt P54753); test: Inhibition of EPHB3 (unknown origin) at 10 uM by Ambit Kinomescan binding assay
[12] = target: Myosin light chain kinase, smooth muscle (Homo sapiens) (UniProt Q15746); test: Inhibition of MYLK (unknown origin) at 10 uM by Ambit Kinomescan binding assay; method in brief: as §1
[13] = target: Tyrosine-protein kinase CSK (Homo sapiens, UniProt P41240); test: Inhibition of CSK ACT labeling site harbouring VSDFGLTKEASSTQDTGKLPVKWTAPEALR in human A-375 cells at 5 uM by KiNativ Profiling analysis relative to control; type: cell-based
[14] = target: DNA-PK/Ku70/Ku85 (Homo sapiens) (UniProt P78527+P12956+P13010); test: Inhibition of DNAPK ATP labeling site harbouring GHDEREHPFLVKGGEDLRQDQR in human A-375 cells at 0.5 uM by KiNativ Profiling analysis relative to control; type: cell-based
[15] = tested on: Tyrosine-protein kinase ABL1 (Homo sapiens), P00519 [E255K]; test: Inhibition of ABL1 E255K mutant (unknown origin) at 10 uM by Ambit Kinomescan binding assay relative to control
[16] = target: Serine/threonine-protein kinase BRSK1 (Homo sapiens) (UniProt Q8TDC3); test: Inhibition of BRSK1 (unknown origin) at 10 uM by Ambit Kinomescan binding assay
[17] = target: Vascular endothelial growth factor receptor 2 (Homo sapiens) (UniProt P35968); test: Inhibition of VEGFR2 (unknown origin) at 10 uM by Ambit Kinomescan binding assay relative to control; values are per cent of control
[18] = target: Casein kinase II subunit alpha (Homo sapiens) (UniProt P68400); test: Inhibition of CK2a1 in human Huh-7 cells at 10 uM by KiNativ Profiling analysis relative to control; type: cell-based
[19] = target: Ribosomal protein S6 kinase alpha-3 (Homo sapiens) (UniProt P51812); test: Inhibition of RSK2 Domain 2 K2 labeling site harbouring DLKPSNILYVDESGNPESIR in human Huh-7 cells at 1 uM by KiNativ Profiling analysis relative to control; type: cell-based
[20] = target: Serine/threonine-protein kinase PAK 4 (Homo sapiens) (UniProt O96013); test: Inhibition of PAK4 (unknown origin) at 10 uM by Ambit Kinomescan binding assay
[21] = target: Myosin-IIIb (Homo sapiens) (UniProt Q8WXR4); test: Inhibition of MYO3B (unknown origin) at 10 uM by Ambit Kinomescan binding assay relative to control
[22] = target: T1, Receptor-interacting serine/threonine-protein kinase 4 (Homo sapiens) (UniProt P57078); test: Inhibition of ANKRD3 Lys1 labeling site in human A-375 cells at 0.05 uM by KiNativ Profiling analysis relative to control; type: cell-based
T1 sequence (whole entry): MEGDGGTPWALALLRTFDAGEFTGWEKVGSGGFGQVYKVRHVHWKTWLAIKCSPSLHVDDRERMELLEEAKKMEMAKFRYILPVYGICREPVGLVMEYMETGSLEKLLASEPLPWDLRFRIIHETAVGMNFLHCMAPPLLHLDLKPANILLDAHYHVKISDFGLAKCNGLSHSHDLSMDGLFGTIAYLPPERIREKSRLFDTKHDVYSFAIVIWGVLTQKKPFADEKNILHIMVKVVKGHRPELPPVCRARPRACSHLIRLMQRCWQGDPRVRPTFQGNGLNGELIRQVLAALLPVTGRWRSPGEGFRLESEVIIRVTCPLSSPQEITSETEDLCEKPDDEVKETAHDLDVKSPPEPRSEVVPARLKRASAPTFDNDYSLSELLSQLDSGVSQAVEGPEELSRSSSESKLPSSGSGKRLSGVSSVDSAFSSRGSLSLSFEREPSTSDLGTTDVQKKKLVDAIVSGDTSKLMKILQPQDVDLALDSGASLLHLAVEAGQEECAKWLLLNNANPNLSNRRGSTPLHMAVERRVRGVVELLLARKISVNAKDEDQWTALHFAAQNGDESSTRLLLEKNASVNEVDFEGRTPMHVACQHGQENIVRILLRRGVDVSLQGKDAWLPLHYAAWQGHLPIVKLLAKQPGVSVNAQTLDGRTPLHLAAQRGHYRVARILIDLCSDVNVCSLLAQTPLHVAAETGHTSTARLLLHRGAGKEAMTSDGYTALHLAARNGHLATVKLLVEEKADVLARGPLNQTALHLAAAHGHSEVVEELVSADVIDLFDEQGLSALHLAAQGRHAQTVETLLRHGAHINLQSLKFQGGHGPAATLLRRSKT

Vascular endothelial growth factor receptor 2 (Homo sapiens), sequence (P35968 whole entry): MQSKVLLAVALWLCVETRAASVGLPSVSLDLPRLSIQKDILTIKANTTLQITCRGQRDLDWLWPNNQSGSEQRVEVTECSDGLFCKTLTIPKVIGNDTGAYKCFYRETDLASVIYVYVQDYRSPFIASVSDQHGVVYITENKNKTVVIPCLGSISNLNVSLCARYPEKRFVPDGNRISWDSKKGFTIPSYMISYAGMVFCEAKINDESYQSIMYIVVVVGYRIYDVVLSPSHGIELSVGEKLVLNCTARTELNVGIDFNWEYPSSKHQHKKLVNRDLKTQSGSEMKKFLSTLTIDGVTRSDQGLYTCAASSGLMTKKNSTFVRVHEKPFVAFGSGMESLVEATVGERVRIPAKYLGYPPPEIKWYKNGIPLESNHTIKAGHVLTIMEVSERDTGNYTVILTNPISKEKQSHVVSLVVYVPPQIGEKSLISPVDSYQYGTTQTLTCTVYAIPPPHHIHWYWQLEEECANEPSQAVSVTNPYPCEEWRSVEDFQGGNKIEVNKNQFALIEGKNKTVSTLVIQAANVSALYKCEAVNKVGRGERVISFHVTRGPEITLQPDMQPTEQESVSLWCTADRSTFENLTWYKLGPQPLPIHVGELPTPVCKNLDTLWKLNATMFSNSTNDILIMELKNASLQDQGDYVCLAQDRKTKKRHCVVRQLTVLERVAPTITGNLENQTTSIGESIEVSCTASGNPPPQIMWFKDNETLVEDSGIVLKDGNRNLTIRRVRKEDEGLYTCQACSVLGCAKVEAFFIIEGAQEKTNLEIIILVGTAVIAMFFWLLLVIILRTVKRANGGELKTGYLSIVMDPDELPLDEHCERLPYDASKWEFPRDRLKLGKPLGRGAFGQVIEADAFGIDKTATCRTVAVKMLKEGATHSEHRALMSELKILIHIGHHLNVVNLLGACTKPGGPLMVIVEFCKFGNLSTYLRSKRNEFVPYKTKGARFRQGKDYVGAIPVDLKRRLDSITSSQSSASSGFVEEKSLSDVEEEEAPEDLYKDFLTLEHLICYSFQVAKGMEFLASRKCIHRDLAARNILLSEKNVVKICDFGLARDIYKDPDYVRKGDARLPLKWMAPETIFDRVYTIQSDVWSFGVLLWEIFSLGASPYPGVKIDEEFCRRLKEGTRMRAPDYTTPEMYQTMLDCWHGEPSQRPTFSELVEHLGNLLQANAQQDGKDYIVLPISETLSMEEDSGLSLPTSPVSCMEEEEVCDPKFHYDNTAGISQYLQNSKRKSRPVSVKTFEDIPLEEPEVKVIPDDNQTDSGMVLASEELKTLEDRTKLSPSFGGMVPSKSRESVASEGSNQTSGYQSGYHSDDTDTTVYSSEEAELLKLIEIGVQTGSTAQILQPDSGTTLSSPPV
Ribosomal protein S6 kinase alpha-2 (Homo sapiens), sequence (Q15349 whole entry, the tested form may be a part): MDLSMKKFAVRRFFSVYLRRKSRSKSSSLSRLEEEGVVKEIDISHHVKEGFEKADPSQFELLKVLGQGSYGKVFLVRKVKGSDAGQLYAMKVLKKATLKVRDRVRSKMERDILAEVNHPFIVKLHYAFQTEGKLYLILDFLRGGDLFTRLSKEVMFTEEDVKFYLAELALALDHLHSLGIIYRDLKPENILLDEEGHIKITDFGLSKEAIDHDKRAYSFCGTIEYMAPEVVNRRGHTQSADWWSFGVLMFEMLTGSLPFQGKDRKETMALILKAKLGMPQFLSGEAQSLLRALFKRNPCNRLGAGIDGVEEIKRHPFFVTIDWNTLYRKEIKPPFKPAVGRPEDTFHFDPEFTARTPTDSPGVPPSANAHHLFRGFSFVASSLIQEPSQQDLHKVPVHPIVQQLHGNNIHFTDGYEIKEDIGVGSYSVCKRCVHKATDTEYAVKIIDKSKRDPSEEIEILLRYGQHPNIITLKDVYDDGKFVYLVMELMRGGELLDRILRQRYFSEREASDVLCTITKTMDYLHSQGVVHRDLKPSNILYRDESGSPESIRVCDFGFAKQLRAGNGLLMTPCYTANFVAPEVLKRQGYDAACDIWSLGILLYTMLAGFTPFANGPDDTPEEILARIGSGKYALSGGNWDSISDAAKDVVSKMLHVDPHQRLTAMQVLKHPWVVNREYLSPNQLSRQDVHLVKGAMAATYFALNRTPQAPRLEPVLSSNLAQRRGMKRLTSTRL
Phosphatidylinositol 4-kinase beta (Homo sapiens), sequence (Q9UBF8 2-816 limits assumed): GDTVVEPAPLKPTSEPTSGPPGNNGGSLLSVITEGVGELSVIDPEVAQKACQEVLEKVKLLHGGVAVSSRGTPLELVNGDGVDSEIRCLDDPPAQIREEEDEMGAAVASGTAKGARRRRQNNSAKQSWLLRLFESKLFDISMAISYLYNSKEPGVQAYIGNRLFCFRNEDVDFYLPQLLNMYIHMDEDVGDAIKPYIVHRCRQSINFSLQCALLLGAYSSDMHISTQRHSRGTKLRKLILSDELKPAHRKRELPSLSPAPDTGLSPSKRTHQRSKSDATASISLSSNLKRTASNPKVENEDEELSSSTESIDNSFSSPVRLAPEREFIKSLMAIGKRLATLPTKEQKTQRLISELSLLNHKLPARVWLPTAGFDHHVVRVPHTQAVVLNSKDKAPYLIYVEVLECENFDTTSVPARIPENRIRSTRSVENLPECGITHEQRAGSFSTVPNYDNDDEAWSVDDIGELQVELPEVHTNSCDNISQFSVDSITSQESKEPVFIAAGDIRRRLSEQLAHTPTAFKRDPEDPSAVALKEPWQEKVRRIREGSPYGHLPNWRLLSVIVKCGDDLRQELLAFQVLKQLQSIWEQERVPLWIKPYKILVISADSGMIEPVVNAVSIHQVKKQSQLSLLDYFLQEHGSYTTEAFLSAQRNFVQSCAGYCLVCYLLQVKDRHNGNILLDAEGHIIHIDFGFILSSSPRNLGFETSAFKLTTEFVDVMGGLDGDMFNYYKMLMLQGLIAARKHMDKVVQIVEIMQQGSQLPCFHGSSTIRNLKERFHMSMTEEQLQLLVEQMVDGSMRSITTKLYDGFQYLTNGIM
Tyrosine-protein kinase CSK, sequence (P41240 2-450 limits assumed): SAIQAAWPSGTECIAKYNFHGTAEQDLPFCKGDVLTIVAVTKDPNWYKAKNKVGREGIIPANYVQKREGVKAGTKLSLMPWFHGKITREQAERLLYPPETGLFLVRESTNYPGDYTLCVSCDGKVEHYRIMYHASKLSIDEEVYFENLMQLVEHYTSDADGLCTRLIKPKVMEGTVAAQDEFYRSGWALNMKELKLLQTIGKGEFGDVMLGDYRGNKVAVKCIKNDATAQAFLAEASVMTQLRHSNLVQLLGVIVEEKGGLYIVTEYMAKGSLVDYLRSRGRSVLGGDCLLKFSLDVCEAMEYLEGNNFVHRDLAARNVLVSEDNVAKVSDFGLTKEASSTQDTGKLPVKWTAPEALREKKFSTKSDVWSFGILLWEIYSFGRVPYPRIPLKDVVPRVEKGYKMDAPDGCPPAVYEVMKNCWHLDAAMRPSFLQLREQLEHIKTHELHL
Mitogen-activated protein kinase 8, sequence (P45983 whole entry): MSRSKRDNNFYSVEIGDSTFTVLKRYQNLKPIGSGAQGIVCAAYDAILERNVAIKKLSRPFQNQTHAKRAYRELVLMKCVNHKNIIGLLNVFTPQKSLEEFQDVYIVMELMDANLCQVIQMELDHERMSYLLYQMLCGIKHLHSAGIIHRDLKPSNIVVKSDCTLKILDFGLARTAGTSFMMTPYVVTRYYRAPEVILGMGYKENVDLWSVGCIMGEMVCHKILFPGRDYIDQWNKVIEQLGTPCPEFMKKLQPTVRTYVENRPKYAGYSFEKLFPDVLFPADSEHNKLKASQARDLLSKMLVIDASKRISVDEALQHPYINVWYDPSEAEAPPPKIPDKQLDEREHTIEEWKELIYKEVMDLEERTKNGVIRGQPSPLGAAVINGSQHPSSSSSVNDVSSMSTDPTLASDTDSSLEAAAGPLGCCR
Ribosomal protein S6 kinase alpha-3 (Homo sapiens), sequence (P51812 whole entry, the tested form may be a part): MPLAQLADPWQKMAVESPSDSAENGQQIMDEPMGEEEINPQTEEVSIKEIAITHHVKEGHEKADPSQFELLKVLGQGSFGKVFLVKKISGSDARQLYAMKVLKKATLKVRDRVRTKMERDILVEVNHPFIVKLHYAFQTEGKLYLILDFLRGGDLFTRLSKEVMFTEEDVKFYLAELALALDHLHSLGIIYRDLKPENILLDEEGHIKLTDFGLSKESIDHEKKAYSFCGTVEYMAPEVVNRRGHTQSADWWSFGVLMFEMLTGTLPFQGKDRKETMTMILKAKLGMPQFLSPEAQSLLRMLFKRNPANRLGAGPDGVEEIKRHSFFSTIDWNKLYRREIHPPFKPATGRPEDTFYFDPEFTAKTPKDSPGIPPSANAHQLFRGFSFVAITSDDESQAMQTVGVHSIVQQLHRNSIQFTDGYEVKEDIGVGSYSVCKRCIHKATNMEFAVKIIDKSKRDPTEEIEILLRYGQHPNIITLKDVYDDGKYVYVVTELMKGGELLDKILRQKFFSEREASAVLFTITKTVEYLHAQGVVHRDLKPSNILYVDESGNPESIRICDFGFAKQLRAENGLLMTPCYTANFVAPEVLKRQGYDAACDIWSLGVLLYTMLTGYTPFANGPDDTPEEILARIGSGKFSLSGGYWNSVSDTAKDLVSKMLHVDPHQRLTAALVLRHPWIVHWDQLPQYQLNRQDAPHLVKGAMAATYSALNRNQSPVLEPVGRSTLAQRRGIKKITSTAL
Casein kinase II subunit alpha (Homo sapiens), sequence (P68400 whole entry, looked up, the tested form may be a part): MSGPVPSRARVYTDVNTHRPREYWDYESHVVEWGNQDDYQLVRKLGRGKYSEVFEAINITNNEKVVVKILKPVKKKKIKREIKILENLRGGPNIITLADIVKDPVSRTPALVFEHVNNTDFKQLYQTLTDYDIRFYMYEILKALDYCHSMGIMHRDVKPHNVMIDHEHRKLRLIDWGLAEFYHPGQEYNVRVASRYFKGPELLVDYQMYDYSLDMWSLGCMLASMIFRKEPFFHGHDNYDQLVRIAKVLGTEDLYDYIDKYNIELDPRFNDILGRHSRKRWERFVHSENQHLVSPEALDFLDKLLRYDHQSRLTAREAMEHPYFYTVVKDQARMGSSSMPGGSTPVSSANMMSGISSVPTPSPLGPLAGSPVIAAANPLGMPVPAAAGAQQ

For `CNc1cc(Oc2cc(C(=O)Nc3cc(N4CCN(C)CC4)cc(C(F)(F)F)c3)ccc2C)ncn1`, the inhibition [1] was 9.1%, the inhibition [2] was -8.3% and the inhibition [3] was 3.4%.
`CCN1CCN(Cc2ccc(NC(=O)c3ccc(C)c(/C=C/c4cnc5[nH]ccc5c4OC)c3)cc2C(F)(F)F)CC1` showed a % of control [4] of 4.4%, an inhibition [5] of 83% and an inhibition [6] of 68%. It also gave an inhibition [7] of 4.5%, an inhibition [8] of 77% and an inhibition [9] of 14.1%. It also gave an inhibition [10] of 14%.
With `CCN1CCN(Cc2ccc(NC(=O)c3ccc(C)c(Oc4ccnc5[nH]ccc45)c3)cc2C(F)(F)F)CC1` the inhibition [11] was “inactive”, the inhibition [12] was “inactive” and the inhibition [13] was 57.7%. The inhibition [14] was -6%, the inhibition [15] was 1.2% and the inhibition [16] was “inactive”. For the same molecule, the residual activity [17] was 1.5%, the inhibition [18] was 12.3% and the inhibition [19] was 11.5%. For the same molecule, the inhibition [20] was “inactive”, the inhibition [21] was 4.8% and the inhibition [22] was 32.4%.
